High-throughput results deposited in PubChem by Johns Hopkins Ion Channel Center.
TRPC4 block – inhibitors of mouse TRPC4 channel, primary screen, Fluo4 calcium, HEK293 TRPC4beta/mu-opioid cells. DAMGO-evoked Fluo4 calcium flux; stronger effect = lower value. B-score at 10 µM. hit rate 0.39% among 300,000. AID 2247, 2010;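 active means B-score over 3 SD under the library average, no early fluorescence shift, positive overall ratio signal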
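Test system – stable TRPC4beta/mu-opioid receptor HEK293 cells · Probe or stimulus – DAMGO, a submaximal dose followed by a maximal one · Dosing – one concentration per compound · Signal – Fluo4 calcium fluorescence by kinetic imaging, 5 s 1 Hz baseline · Evaluation – per-well B score of integrated baseline-normalized Fluo4 ratio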
TRPC4 PAM – positive allosteric modulators of TRPC4, primary screen, cell-based, mouse TRPC4beta, HEK293 mu-opioid, Fluo-4 calcium. B-score at 10 µM. DAMGO EC20, Fluo-4 Ca2+ flux; stronger effect = higher value. Short transient receptor potential channel 4 (Mus musculus), Q9QUQ5. hit rate 0.42% among 310,000;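 active means B-score of calcium response area above 5 SD of library B-scores, with initial fluorescence ratio within 5 SD of library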;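 further: B-score of integrated fluorescence ratio over time as area under calcium response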
TRPC4 act – activators of mouse TRPC4 channel, primary screen, Fluo4 calcium, HEK293 TRPC4beta/mu-opioid cells; Short transient receptor potential channel 4 (Mus musculus), Q9QUQ5; Fluo4 calcium fluorescence; stronger effect = higher value; B-score at 10 µM; hit rate 0.49% among 310,000;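 active means B-score above 5 SD of library B-scores, and initial fluorescence ratio not above library mean plus 5 SD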;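 further: positive B-score marks a calcium rise read as TRPC4 activation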
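Material: HEK293 stable line with TRPC4beta plus mu-opioid receptor; technique: Fluo4 calcium-sensitive dye fluorescence, kinetic, 1 Hz baseline; timing: Fluo4 dye loading 45 min at room temperature, 110 s recording; controls: assay buffer as low control, maximal DAMGO as high control; read-out: integrated baseline-normalised fluorescence ratio, converted to per-well B score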
TRPC6 inhibitor – mouse TRPC6 channel inhibitors, primary screen, cell-based, HEK293, membrane potential dye; Short transient receptor potential channel 6 (Mus musculus), Q61143; ACh-evoked depolarization; stronger effect = lower value; B-score at 10 µM; hit rate 1.1% among 310,000;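 active means B-score under library mean minus 3 SD, initial fluorescence not abnormally high, positive integrated signal ratio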;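 further: B-score derived from integrated fluorescence ratio over the kinetic read; more negative B-score means stronger inhibition of depolarization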
TRPC6 act – mouse TRPC6 channel activators, primary screen, cell-based, HEK293, membrane potential dye | Short transient receptor potential channel 6 (Mus musculus), Q61143 | HEK293-TRPC6 membrane potential dye fluorescence; stronger effect = higher value | B-score at 10 µM | hit rate 0.13% among 310,000 | AID 2550, 2010;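 active means B-score of the integrated fluorescence ratio above library mean plus 3 SD, and starting fluorescence ratio within library mean plus 5 SD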;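 further: higher score means more depolarization so channel activation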
TRPC4 spec 2 – mouse TRPC4 off-target activity of TRPC6 inhibitors, second screen. shares compounds with TRPC6 inhibitor. HEK293 TRPC4/MOR, membrane potential dye fluorescence; channel activated by saturating DAMGO dose. inhibition, % at 10 µM. hit rate 42% among 920;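 active means compounds whose fluorescence signal differed from control wells by over 3 SD, either direction, in both duplicate plates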
TRPC4 spec – mouse TRPC4 modulation by TRPC6 hits, confirmation, selectivity assay for TRPC6 inhibitor project, cell-based, HEK293 TRPC4/mu-opioid, membrane potential dye; shares compounds with TRPC6 inhibitor; membrane potential fluorescence; activity change, negative = inhibition, % at 10 µM; hit rate 61% among 920; AID 2777, 2010;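 active means rise or fall in signal beyond 3 SD of buffer-only wells in both replicate plates, either sign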;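 further: integrated kinetic ratio of fluorescence range over baseline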
HEK293 MPD ctr 2-1 – nonspecific membrane potential effects, parental HEK293, confirmation, counter-screen for TRPC6 inhibitor project, cell-based, second counter screen; shares compounds with TRPC6 inhibitor; parental HEK293 membrane potential dye fluorescence; maximal acetylcholine challenge after compound addition; signal change vs control, % at 10 µM; hit rate 31% among 920; AID 2779, 2010;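 active means membrane potential signal moving either way by over 3 SD of the maximum-effect control, in both duplicate plates, meaning non-specific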
HEK293 MPD ctr-1 – membrane potential modulation in parental HEK293, confirmation, counter-screen for TRPC6 inhibitor project, cell-based | shares compounds with TRPC6 inhibitor | parental HEK293 membrane potential dye fluorescence | membrane potential signal change, % at 10 µM | hit rate 60% among 920;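 active means membrane potential signal shifting up or down by more than 3 SD of buffer-only wells, on both duplicate plates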
HEK293 MPD ctr-2 – parental HEK293 membrane potential modulation, confirmation, counter-screen for TRPC6 modulator project, cell-based; membrane potential signal change, % at 10 µM; AID 488924, 2010; membrane potential dye fluorescence; hit rate 51% among 2,400; shares compounds with TRPC6 inhibitor;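 active means membrane potential signal moves up or down beyond 5 SD from buffer-only wells, on both duplicate plates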
HEK293 MPD ctr 2-2 – parental HEK293 nonspecific activity of TRPC6 modulators, second screen. shares compounds with TRPC6 inhibitor. membrane potential dye fluorescence; after compound, maximal acetylcholine stimulation. inhibition, % at 10 µM. hit rate 14% among 2,400. AID 488926;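 active means membrane potential signal drops by more than 5 SD from the mean control signal, in both duplicate plates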;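 further: plate controls were acetylcholine ECmax control wells for no effect and buffer only wells for full effect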
TRPC4/MOR mod – TRPC4 modulation by TRPC6 hit compounds, confirmation, selectivity assay for TRPC6 modulator project, cell-based, HEK293 TRPC4/mu-opioid, membrane potential dye, mouse | membrane potential fluorescence | hit rate 69% among 2,400 | percent change from control (negative = decrease, positive = increase), % at 10 µM | shares compounds with TRPC6 inhibitor;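 active means membrane potential signal moved up or down beyond 5 SD of buffer control wells, in both duplicate plates, actives on both sides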;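 further: plate controls were assay buffer wells for no effect and DAMGO maximal-effect wells for full effect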
TRPC4 ctr inh 2 – mouse TRPC4 off-target activity of TRPC6 modulators, second screen; shares compounds with TRPC6 inhibitor; HEK293 TRPC4/mu-opioid, membrane potential dye fluorescence; stimulated with maximal-effect DAMGO; inhibition, % at 10 µM; hit rate 55% among 2,400; AID 488928;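 active means drop in membrane potential signal beyond 5 SD of the control wells in both duplicate plates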;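 further: TRPC4 counter screen for TRPC6 hits run under conditions tuned for TRPC6 not TRPC4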
TRPC6 inh conf – mouse TRPC6 channel inhibitors, confirmation, HEK293 cells, membrane potential dye, duplicate | AID 488960, 2010 | inhibition, % at 10 µM | hit rate 43% among 3,300 | ACh-evoked depolarization | shares compounds with TRPC6 inhibitor;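 active means fluorescence ratio falls more than 5 SD below the full-stimulation control mean, in both duplicate runs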;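 further: integrated fluorescence ratio of peak minus minimum over baseline after agonist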
TRPC6 act confirm – mouse TRPC6 channel activators, confirmation, HEK293 cells, membrane potential dye, duplicate; shares compounds with TRPC6 inhibitor; hit rate 11% among 2,800; AID 488961, 2010; activation, % at 10 µM; HEK293-TRPC6 membrane potential dye fluorescence, FDSS;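 active means ratio signal rise beyond 5 SD above unstimulated control wells' mean, seen in both duplicate runs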;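 further: plate controls were buffer EC0 wells for no effect and acetylcholine ECmax response for full effect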
The depositor's hits bear a star; i = inactive; · = no result given. In the library only some 2.3% were active in any assay of this set; here they are far more common.

SMILES	TRPC4 block	TRPC4 PAM	TRPC4 act	TRPC6 inhibitor	TRPC6 act	HEK293 MPD ctr-2	HEK293 MPD ctr 2-2	TRPC4/MOR mod	TRPC4 ctr inh 2	TRPC6 inh conf	TRPC6 act confirm	others
CC(C)(C)NC(=O)[C@@H]1CN(Cc2cccnc2)CCN1C[C@@H](O)C[C@@H](Cc1ccccc1)C(=O)N[C@H]1c2ccccc2C[C@H]1O	i	i	i	i	i	·	·	·	·	·	·
Cc1oc2c(c1C(=O)O)C(=O)c1ccccc1C2=O	i	i	i	i	i	·	·	·	·	·	·
O=C(NCC(=O)N1CCOCC1)c1ccc(Cl)cc1	i	i	i	-9.1*	i	i	i	i	i	i	i
Cn1c(=O)c2c(nc(N3CCCCCC3)n2CC(O)COc2ccccc2)n(C)c1=O (configuration not stated)	i	i	i	i	i	·	·	·	·	·	·
COC(=O)c1ccc(CN2CCN(C3CCCC3)C(CCO)C2)cc1 (configuration not stated)	i	i	i	-9.5*	i	·	·	·	·	63%*	·	TRPC4 spec 2=i;TRPC4 spec=2.2%*;HEK293 MPD ctr 2-1=6.0%*;HEK293 MPD ctr-1=4.6%*
CCN1CCN(c2nc3ccccc3nc2C(C#N)C(=O)OCc2ccccc2)CC1 (configuration not stated)	i	i	i	-7.3*	i	·	·	·	·	i	i	TRPC4 spec 2=40%*;TRPC4 spec=-19%*;HEK293 MPD ctr 2-1=i;HEK293 MPD ctr-1=-200%*
Cc1ccc(-c2nnc(SCC(=O)NNC(=O)COc3ccccc3C)n2C)cc1	i	i	i	-6.2*	i	i	i	i	i	i	i
FC(F)Sc1ccc(-n2cc(-c3ccc(Cl)cc3)[n+]3c2CCC3)cc1	i	i	i	-7*	i	·	·	·	·	53%*	i	TRPC4 spec 2=i;TRPC4 spec=-14%*;HEK293 MPD ctr 2-1=-40%*;HEK293 MPD ctr-1=-216%*
CC(=O)C1=C(O)C(=O)N(Cc2ccccc2)C1c1ccc(F)cc1 (configuration not stated)	i	i	i	i	i	·	·	·	·	·	·
Cc1cccc(OCCn2ccnc2)c1	i	i	i	i	i	·	·	·	·	·	·
CNC(=O)NC(=O)COC(=O)/C=C/c1cccc(Br)c1	i	i	i	-8.5*	i	·	·	·	·	i	i	TRPC4 spec 2=i;TRPC4 spec=i;HEK293 MPD ctr 2-1=i;HEK293 MPD ctr-1=i
CN1CCN(C2Cc3cc(F)ccc3Sc3ccc(Cl)cc32)CC1 (configuration not stated)	i	i	i	-5.3*	i	i	i	21%*	47%*	48%*	·
Cc1cc(C)n(-c2nc(NCc3cccnc3)c3c4c(sc3n2)COC(C)(C)C4)n1	i	i	i	-7.4*	i	·	·	·	·	i	i	TRPC4 spec 2=i;TRPC4 spec=i;HEK293 MPD ctr 2-1=i;HEK293 MPD ctr-1=i
CC[N+](C)(CC)CC(=O)OCC1C(C)C=C(C)CC1C (configuration not stated)	i	i	i	-8.4*	i	·	·	·	·	i	i	TRPC4 spec 2=i;TRPC4 spec=i;HEK293 MPD ctr 2-1=i;HEK293 MPD ctr-1=i
COc1ccc(/C=C/CN2CCC(Oc3ccc(C(=O)N4CCCCC4)cc3)CC2)cc1	i	i	i	i	i	·	·	·	·	·	·
CN(C)C(CNC(=O)c1cc(S(=O)(=O)N(C)c2ccccc2)ccc1Cl)c1ccccc1 (configuration not stated)	i	i	i	i	i	·	·	·	·	·	·
COc1ccc(S(=O)(=O)Nc2ccc(N3CCOCC3)nc2)cc1	i	i	i	-5*	i	i	i	i	i	i	i
C#CCOCCOCCOCCNc1nc(N2CCN(C(=O)[C@H](CCC(=O)O)n3cc(C(N)CO)nn3)CC2)nc(N2CCN(C(=O)[C@H](CCC(=O)O)n3cc(C(N)CC(C)C)nn3)CC2)n1 (some centres not stated)	i	i	i	i	i	·	·	·	·	·	·
O=[N+]([O-])c1ccc(Oc2ccc(F)cc2)c2ccncc12	i	i	i	-5.1*	i	i	i	i	i	i	i
CCC(=O)N1CCc2cc(S(=O)(=O)NCCC(=O)NC3CCCCCC3)ccc21	i	i	i	i	i	·	·	·	·	·	·
Cc1ccc2nc(C)c3c(c2c1)COC3	i	i	i	-6.3*	i	-165%*	84%*	-27%*	47%*	44%*	i
NCCSc1c(-c2ccc(Cl)cc2)[nH]c2ccccc12	i	i	129*	-6.7*	i	·	·	·	·	69%*	i	TRPC4 spec 2=23%*;TRPC4 spec=-12%*;HEK293 MPD ctr 2-1=i;HEK293 MPD ctr-1=-323%*
